Assay [1] deals with T1, Pancreatic alpha-amylase (Sus scrofa, UniProt P00690).
T1 sequence (P00690 whole entry): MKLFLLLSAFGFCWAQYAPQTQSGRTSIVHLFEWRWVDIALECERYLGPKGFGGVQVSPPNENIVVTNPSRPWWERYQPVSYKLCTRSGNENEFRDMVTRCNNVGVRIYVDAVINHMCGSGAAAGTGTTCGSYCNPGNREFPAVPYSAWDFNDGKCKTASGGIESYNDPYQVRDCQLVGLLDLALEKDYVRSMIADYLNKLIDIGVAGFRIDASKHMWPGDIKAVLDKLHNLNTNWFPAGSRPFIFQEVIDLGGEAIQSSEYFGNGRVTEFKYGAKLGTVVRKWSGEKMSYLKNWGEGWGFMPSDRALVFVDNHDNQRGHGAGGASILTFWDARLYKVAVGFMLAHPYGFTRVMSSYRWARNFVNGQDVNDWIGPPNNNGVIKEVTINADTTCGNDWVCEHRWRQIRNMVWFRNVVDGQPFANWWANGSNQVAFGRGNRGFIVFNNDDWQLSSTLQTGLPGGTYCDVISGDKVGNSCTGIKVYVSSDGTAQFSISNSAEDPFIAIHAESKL
Nature of the assay: Inhibition of porcine pancreatic alpha-amylase using soluble starch as substrate after 30 mins by Bernfeld method.

The target in assay [2] is Heat shock protein HSP 90-beta (Homo sapiens, UniProt P08238). Nature of the assay: Inhibition of HSP90 (unknown origin).
The target of assay [3] is T2, Alpha-amylase 1A (Homo sapiens) (UniProt P0DUB6).
T2 sequence (whole entry): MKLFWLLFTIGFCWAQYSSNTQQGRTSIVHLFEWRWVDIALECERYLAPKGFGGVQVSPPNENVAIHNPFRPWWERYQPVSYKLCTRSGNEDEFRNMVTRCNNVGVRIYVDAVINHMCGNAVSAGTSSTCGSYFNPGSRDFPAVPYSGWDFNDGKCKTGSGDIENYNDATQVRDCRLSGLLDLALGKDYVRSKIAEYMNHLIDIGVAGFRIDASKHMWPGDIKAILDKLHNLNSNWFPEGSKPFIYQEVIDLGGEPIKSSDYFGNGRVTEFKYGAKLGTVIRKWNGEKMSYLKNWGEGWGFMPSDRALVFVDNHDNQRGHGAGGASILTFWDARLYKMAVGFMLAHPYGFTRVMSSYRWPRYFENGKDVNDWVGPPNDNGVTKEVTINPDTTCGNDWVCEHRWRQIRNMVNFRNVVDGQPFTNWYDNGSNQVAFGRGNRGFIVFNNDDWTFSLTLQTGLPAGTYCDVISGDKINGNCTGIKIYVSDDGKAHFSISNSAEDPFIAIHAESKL
Briefly: Inhibition of human salivary alpha-amylase using GalG2CNP as substrate at 200 uM by UV-Vis spectrophotometric analysis. Put shortly:
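Single-concentration test at 200 μM inhibitor against human salivary α-amylase (2 nM) with GalG2CNP substrate, 50 mM MES pH 6.0 containing 5 mM Ca(OAc)2, 51.5 mM NaCl, 152 mM NaN3, 37°C. Chloronitrophenol liberation monitored continuously at 400 nm by UV-Vis spectrophotometry.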

Assay [4] addresses Alpha-amylase type A isozyme (Hordeum vulgare, UniProt P00693). Briefly: Inhibition of recombinant barley alpha-amylase isozyme-1 using DP17 amylose as substrate preincubated for 5 mins followed by substrate addition by copper-bicinchoninate method.
For assay [5], the target named is T1, Pancreatic alpha-amylase. Nature of the assay: Inhibition of porcine pancreatic alpha-amylase using DP17 amylose as substrate preincubated for 5 mins followed by substrate addition by copper-bicinchoninate method.

Activity calls are given as the source filed them. The rule behind the calls is not given here.

In general, Ki refers to the dissociation constant of the complex between target and ligand, obtained from inhibition or displacement. A word on the IC50: it is the concentration at which inhibition is half-maximal. Higher therefore signals lower potency.

Chain of Heat shock protein HSP 90-beta (P08238 whole entry): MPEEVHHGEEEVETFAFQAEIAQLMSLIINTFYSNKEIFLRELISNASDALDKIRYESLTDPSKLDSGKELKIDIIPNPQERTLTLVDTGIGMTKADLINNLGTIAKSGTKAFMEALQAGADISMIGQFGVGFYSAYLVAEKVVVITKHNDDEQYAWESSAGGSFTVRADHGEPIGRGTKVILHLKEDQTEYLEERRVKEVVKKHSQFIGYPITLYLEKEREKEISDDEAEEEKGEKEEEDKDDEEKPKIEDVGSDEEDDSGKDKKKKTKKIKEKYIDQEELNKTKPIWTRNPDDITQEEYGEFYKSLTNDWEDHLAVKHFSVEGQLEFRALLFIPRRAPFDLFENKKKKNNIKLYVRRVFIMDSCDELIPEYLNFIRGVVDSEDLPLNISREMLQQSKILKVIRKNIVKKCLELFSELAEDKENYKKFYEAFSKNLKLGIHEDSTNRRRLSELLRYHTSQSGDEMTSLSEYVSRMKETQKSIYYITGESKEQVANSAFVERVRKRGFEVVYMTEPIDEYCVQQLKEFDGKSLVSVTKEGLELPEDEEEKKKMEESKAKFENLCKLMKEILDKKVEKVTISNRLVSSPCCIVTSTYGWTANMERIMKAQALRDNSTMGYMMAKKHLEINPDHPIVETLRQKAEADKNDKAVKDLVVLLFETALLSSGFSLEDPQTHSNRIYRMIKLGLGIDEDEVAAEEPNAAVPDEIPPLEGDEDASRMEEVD
Chain of Alpha-amylase type A isozyme (P00693 whole entry): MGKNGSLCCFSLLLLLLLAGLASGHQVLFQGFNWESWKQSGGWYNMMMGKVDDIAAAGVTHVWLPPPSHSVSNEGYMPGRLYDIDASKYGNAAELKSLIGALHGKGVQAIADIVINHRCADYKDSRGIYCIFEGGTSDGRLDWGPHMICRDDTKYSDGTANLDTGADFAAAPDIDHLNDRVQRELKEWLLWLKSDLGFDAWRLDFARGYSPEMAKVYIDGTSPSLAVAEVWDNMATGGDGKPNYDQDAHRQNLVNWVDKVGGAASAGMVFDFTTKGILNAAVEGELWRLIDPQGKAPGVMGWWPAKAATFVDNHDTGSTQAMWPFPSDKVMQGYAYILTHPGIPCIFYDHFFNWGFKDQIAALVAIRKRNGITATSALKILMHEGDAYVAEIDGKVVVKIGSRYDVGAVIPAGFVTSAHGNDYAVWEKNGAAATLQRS

Consider `O=C(/C=C/c1ccccc1)c1ccccc1` [CHALCONE], for which the affinity in assay [1], expressed as Ki, was 48 µM.

Regarding `CCc1cc(C(=O)Cn2cnc3ccccc32)c(O)cc1O`, in assay [2], the IC50 was > 50 µM. Also, the inhibition entry in assay [3] was “inactive”.

Take `O=S(=O)(O)O[C@@H](CO)[C@@H](O)CN1C[C@@H](O)[C@H](O)[C@H]1CO`: the Ki in assay [4] and in assay [5] was < 10000 µM in each case.

Values taken from ChEMBL document CHEMBL3616379, “From carbohydrates to drug-like fragments: Rational development of novel α-amylase inhibitors” (Bioorg Med Chem, 2015).
